Measured values collected from several papers.
Compare with care: the assays were run in different laboratories. Converted amounts (≈) assume the structure as drawn.

Structure (SMILES) | target or system | test | test system | setting | quantity | value
O=c1c2ccccc2[se]n1-c1ccccc1 | Influenza A virus | viral replication | Vero, H1N1 | 48 h | IC50 | 1.57 µM
CC(=O)NC[C@H]1CN(c2ccc(N3CCOCC3)c(F)c2)C(=O)O1 | Enterococcus | microbial growth, broth dilution | VRE | – | MIC | 2 mg/L (≈ 5.93 µM)
NC(=O)c1nc(F)c[nH]c1=O | Influenza A virus | viral replication, inhibitor | H1N1 PR/8 | – | EC50 | 1.32 µM
NC(=O)c1ncn([C@@H]2O[C@H](CO)[C@@H](O)[C@H]2O)n1 | Influenza A virus | viral replication, inhibitor, ELISA | MDCK, H1N1 | 24 h | IC50 | 3.44 µM
N=C(CC(O)c1cc2c(F)cc(F)cc2c2cc(C(F)(F)F)ccc12)Nc1ccc(Br)cc1 (stereo not shown) | Plasmodium knowlesi | parasite growth, SYBR Green | – | – | IC50 | 0.0033 µM
CC[C@H](C)C[C@H](C)CCCCCCCCC(=O)N[C@H]1C[C@@H](O)[C@@H](NCCN)NC(=O)[C@@H]2[C@@H](O)CCN2C(=O)[C@H]([C@H](O)CCN)NC(=O)[C@H]([C@H](O)[C@@H](O)c2ccc(O)cc2)NC(=O)[C@@H]2C[C@@H](O)CN2C(=O)[C@H]([C@@H](C)O)NC1=O | Pichia kudriavzevii | microbial growth, broth dilution | ATCC14243 | 48 h | MIC | 4 mg/L (≈ 3.66 µM)
O=c1[nH]cc(F)c(=O)[nH]1 | Influenza A virus | viral replication, inhibitor, ELISA | MDCK, H1N1 | 24 h | IC50 | 50.4 µM
COC(=O)OCOc1c2n(ccc1=O)N([C@@H]1c3ccccc3SCc3c1ccc(F)c3F)[C@@H]1COCCN1C2=O | Influenza A virus | viral replication, inhibitor | MDCK, H1N1 WSN | – | EC50 | 0.000946 µM
O=C1c2ccccc2-c2c3c(cc4ccnc1c24)OCO3 | HuCC-A1 | cell growth or viability, MTT | – | 75 h | IC50 | 10 µM
Sc1ncnc2nc[nH]c12 | Influenza A virus | viral replication, inhibitor, ELISA | MDCK, H1N1 | 24 h | IC50 | 11.3 µM
N=C(CC(O)c1cc2c(F)cc(F)cc2c2cc(C(F)(F)F)ccc12)Nc1cccc(F)c1 (stereo not shown) | Plasmodium knowlesi | parasite growth, SYBR Green | – | – | IC50 | 0.0064 µM
N.N.[Cl][Pt][Cl] | SU-DHL-8 | cell growth or viability, ATP luminescence | – | 10 µM, 72 h | inhibition | 100%
C[C@@H]1C[C@@H]([C@H](O)CC2CC(=O)NC(=O)C2)C(=O)[C@@H](C)C1 | Fusarium solani | microbial growth, broth dilution | – | – | MIC | 12 mg/L (≈ 42.7 µM)
